In publication PMC9860304 (Proceedings of the National Academy of Sciences of the …, 2022):

Tested on: RAN translation of r(G4C2)^exp
Assay: RAN translation assay in HEK293T cells co-transfected with
Type: cell-based
Details: read-out: IC50 for inhibition of RAN translation, approximate values
How it was run: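 HEK293T cells in DMEM/10% FBS at ~80% confluency were co-transfected with (G4C2)66-no ATG-GFP and an mCherry control plasmid, reseeded, and dosed 2 h later. After 24 h with compound, cells were lysed in 100 mM potassium phosphate pH 7.8 with 0.2% Triton X-100. GFP (ex 485/20, em 528/20) and mCherry (ex 530/25, em 590/35) were read, and the untransfected-cell-background-corrected GFP/mCherry ratio was used.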

- IC50: ~300 nM
Structure (SMILES): Cc1c2ccnc(C(=O)NCCN(C)C)c2cc2c3cc(O)ccc3n(C)c12 [Compound 2]
